Results on 3 compounds are retold here after ChEMBL document CHEMBL1938262, “A specific protein disorder catalyzer of HIV-1 Nef” (Bioorg Med Chem, 2011).

pEC50, pIC50: −log10 of the molar value. The source made the active and inactive calls. The calls are words filed in the database; no cut-off is given here. Bounds are passed on as bounds.

A short description of data set [1]: Solubility of the compound. It counts as physicochemical.
The nature of data set [2]: Induction of HIV1 GST-Nef-mVenus proteolysis after 30 mins preincubation measured after 60 mins by cleavage enzyme-cytometric bead array method in presence of HIV1 protease. Further details: species or system Human immunodeficiency virus 1. The gist of the method: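 CE-CBA: a GST-Nef-mVenus reporter is immobilized on anti-GST antibody beads and cleaved by HIV protease. Cleavage is followed as loss of bead fluorescence by flow cytometry. Values are normalized to the DMSO control (0% cleavage) and intrinsic bead fluorescence (100%). Relative EC50 is reported as mean ± SEM of three independent experiments.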

A short description of data set [3]: Inhibition of HIV1 Nef (56-206)/SH3 domain of GST-Hck expressed in Escherichia coli BL21 DE3 complex formation after 1 hr by high-mass MALDI TOF analysis. The gist of the method:
(§1)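 Nef core (56–206) and Hck SH3 were expressed in E. coli BL21 DE3 as GST fusions, thrombin-cleaved and gel-filtered. Nef was preincubated 1 h at rt with compound from DMSO stocks (up to 5 mM stock), then SH3-Hck was added for 1 h at rt. Samples were cross-linked 1 h, mixed with sinapinic acid matrix and analysed by high-mass MALDI-TOF in triplicate. IC50 comes from % complex versus log concentration.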

A short description of data set [4]: Cytotoxicity against african green monkey COS7 cells assessed as cell viability up to 40 uM after 70 hrs. The following applies: chlorocebus aethiops, read-out: Activity. It counts as cell-based, COS-7.
The nature of data set [5]: Inhibition of HIV1 Nef (56-206)/SH3 domain of GST-Hck expressed in Escherichia coli BL21 DE3 complex formation at […] after 1 hr by high-mass MALDI TOF analysis. The gist of the method: as §1
The subject of data set [6] is Protein Nef (Human immunodeficiency virus type 1). Put plainly: Decrease in aggregation temperature of HIV1 His-tagged Nef at 10 to 200 uM by thermal protein denaturation assay (reference value: 58.83 +/- 0.25 degC).

The term pEC50 denotes the negative decadic logarithm of the EC50, by convention in mol/L. As a reminder, the pIC50 is −log10 of the IC50, conventionally taken in molar units. On to `CC(C)(C)c1ccc(-c2ccc(OCC(=O)Nc3cccc(C(=O)O)c3)cc2)cc1`, for which the solubility result in data set [1] was “Insoluble”. Besides, in data set [2], the pEC50 is 4.46. Further, the pIC50 in data set [3] is 4.80. Moreover, the viability at 70 h in data set [4] stood at 73%. For the same compound, the inhibition result in data set [5] was “Active”.
Consider `COC(=O)c1cccc(NC(=O)COc2ccc(-c3ccc(C(C)(C)C)cc3)cc2)c1`, for which the solubility result in data set [1] is “Insoluble”.
As for `CC(C)(C)c1ccc(OCC(=O)Nc2cccc(C(=O)O)c2)cc1`, in data set [2], the pEC50 was 3.96. In data set [3], this compound showed a pIC50 of under 4.30. Also, in data set [4], the viability at 70 h worked out at 86.6%. For the same compound, in data set [5], the inhibition result was “Active”. In addition, the T in data set [6] is 50.3 °C.
